Activity calls are given as the source filed them. No cut-off for these calls is given here.
Tests used:
[1] = Inhibition of Trypanosoma cruzi carbonic anhydrase preincubated for 15 mins to 6 hrs by CO2 hydration stopped-flow assay
How it was run: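 Recombinant TcCA prepared in-house. Stopped-flow CO2 hydration assay with 0.2 mM phenol red read at 557 nm, in 20 mM HEPES pH 7.5 with 20 mM Na2SO4, at 20 °C. CO2 1.7–17 mM. Initial rates taken over 10–100 s and uncatalyzed rates subtracted. Inhibitor diluted down to 0.01 nM and preincubated with enzyme 15 min at room temperature or 6 h at 4 °C. KI by nonlinear least squares, mean of ≥3 determinations.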

Trypanosoma cruzi = assay: Antitrypanosomal activity against Trypanosoma cruzi epimastigotes at 64 to 256 uM by ELISA; format: functional, organism-based
How it was run: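 Resazurin viability assay on log-phase T. cruzi epimastigotes (strains DM28 and Y). Cultures seeded 24 h at 28 °C, plated and incubated a further 48 h at 28 °C. Resazurin added, incubation 1–6 h, then dual-wavelength absorbance at 490 and 595 nm with background subtracted. Compounds tested at 256, 128 and 64 μM. Benznidazole as reference. Three experiments, each in triplicate.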

Carbonic anhydrase 2 = Carbonic anhydrase 2 (Homo sapiens, UniProt P00918); assay: Inhibition of human carbonic anhydrase 2 preincubated for 15 mins to 6 hrs by CO2 hydration stopped-flow assay
Carbonic anhydrase 1 = Carbonic anhydrase 1 (Homo sapiens, UniProt P00915); assay: Inhibition of human carbonic anhydrase 1 preincubated for 15 mins to 6 hrs by CO2 hydration stopped-flow assay
Chain of Carbonic anhydrase 1 (P00915 whole entry): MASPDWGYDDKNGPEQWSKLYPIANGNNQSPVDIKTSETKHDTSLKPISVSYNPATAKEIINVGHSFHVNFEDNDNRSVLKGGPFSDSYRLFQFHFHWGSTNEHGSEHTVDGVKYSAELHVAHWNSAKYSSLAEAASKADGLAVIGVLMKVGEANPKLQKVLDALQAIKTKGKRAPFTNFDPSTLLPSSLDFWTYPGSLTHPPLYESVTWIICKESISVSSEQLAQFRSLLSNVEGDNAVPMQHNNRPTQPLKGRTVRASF

Compound | Ki [1] [nM] | further results
COc1ccc(CC(=O)NCc2ccc(S(N)(=O)=O)cc2)cc1 | 7.4 | –
NS(=O)(=O)c1ccc(NC(=O)Cc2ccc(Cl)cc2)c(Br)c1 | 7.1 | –
COc1ccc(CC(=O)Nc2ccc(S(N)(=O)=O)cc2F)cc1 | 4.1 | –
COc1ccc(CC(=O)Nc2ccc(S(N)(=O)=O)cc2)cc1 | 8 | –
NS(=O)(=O)c1ccc(NC(=O)Cc2ccc(F)cc2)c(F)c1 | 8.3 | –
NS(=O)(=O)c1nnc(NC(=O)Cc2ccc(F)cc2)s1 | 7.6 | –
NS(=O)(=O)c1ccc(NC(=O)Cc2ccc(Cl)cc2)cc1 | 2.7 | –
NS(=O)(=O)c1ccc(CCNC(=O)Cc2ccccc2Br)cc1 | 3.3 | Activity (Trypanosoma cruzi): inactive
NS(=O)(=O)c1ccc(NC(=O)Cc2ccccc2Br)c(Cl)c1 | 7.8 | –
COc1ccc(CC(=O)Nc2ccc(S(N)(=O)=O)cc2Br)cc1 | 7.2 | –
NS(=O)(=O)c1ccc(NC(=O)Cc2ccccc2Br)cc1 | 8.9 | –
NS(=O)(=O)c1ccc(NC(=O)Cc2ccc(Cl)cc2)c(Cl)c1 | 7.7 | –
NS(=O)(=O)c1ccc(NC(=O)Cc2ccc(F)cc2)c(Cl)c1 | 7 | –
NS(=O)(=O)c1nnc(NC(=O)Cc2ccc(Cl)cc2)s1 | 0.95 | Activity (Trypanosoma cruzi): inactive
NS(=O)(=O)c1ccc(NC(=O)Cc2ccc(F)cc2)cc1 | 8.5 | –
NS(=O)(=O)c1ccc(NC(=O)Cc2ccc(F)cc2)c(Br)c1 | 9 | –
NS(=O)(=O)c1nnc(NC(=O)Cc2ccccc2Br)s1 | 0.83 | –
COc1ccc(CC(=O)Nc2ccc(S(N)(=O)=O)cc2Cl)cc1 | 7.9 | –
NS(=O)(=O)c1ccc(CNC(=O)Cc2ccc(F)cc2)cc1 | 3.7 | –
NS(=O)(=O)c1ccc(CNC(=O)Cc2ccc(Cl)cc2)cc1 | 12.5 | –
NS(=O)(=O)c1ccc(NC(=O)Cc2ccc(Cl)cc2)c(F)c1 | 1.2 | Activity (Trypanosoma cruzi): inactive
NS(=O)(=O)c1ccc(CNC(=O)Cc2ccccc2Br)cc1 | 9 | –
NS(=O)(=O)c1ccc(CCNC(=O)Cc2ccc(F)cc2)cc1 | 9.1 | –
NS(=O)(=O)c1ccc(NC(=O)Cc2ccccc2Br)c(Br)c1 | 10.9 | –
COc1ccc(CC(=O)Nc2nnc(S(N)(=O)=O)s2)cc1 | 0.51 | Activity (Trypanosoma cruzi): inactive
NS(=O)(=O)c1ccc(NC(=O)Cc2ccccc2Br)c(F)c1 | 1.6 | Activity (Trypanosoma cruzi): inactive
COc1ccc(CC(=O)NCCc2ccc(S(N)(=O)=O)cc2)cc1 | 7.5 | Ki (Carbonic anhydrase 2): 0.81 nM; Ki (Carbonic anhydrase 1): 3.7 nM
NS(=O)(=O)c1ccc(CCNC(=O)Cc2ccc(Cl)cc2)cc1 | 11.8 | Ki (Carbonic anhydrase 2): 6.4 nM; Ki (Carbonic anhydrase 1): 9.7 nM

Reference: ChEMBL document CHEMBL2401702, “A class of sulfonamides with strong inhibitory action against the α-carbonic anhydrase from Trypanosoma cruzi” (J Med Chem, 2013)
